From ChEMBL document CHEMBL1125098, “Lipophilic 1,3-xylyl-21-crown-6 macrocyclic polyether 2-carboxylic acids as biological mimics of the ionophore antibiotics” (1990)
Values after ≈ are worked out from the molar mass of the structure shown.

Assays:
Clostridium perfringens = experiment: Antibacterial activity was determined against Clostridium perfringens 10A002; type: functional
In short: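 Agar dilution MIC on BHI agar, twelve 2-fold dilutions of drug starting at 200 μg/mL. Overnight BHI broth cultures (37 °C) diluted 100-fold; about 10000–20000 cells spotted per point by multiple inoculator. Plates read after 18 h at 37 °C, single colonies disregarded. Incubated anaerobically under 80% N₂, 10% CO₂, 10% H₂ in an anaerobic chamber.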

Bos taurus [1] = organism: Bos taurus; experiment: In vitro rumen propionic acid test procedure, 20 ug/mL; type: functional
In short: (§1)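 Filtered rumen fluid (10 mL) with 400 mg substrate (68% corn starch, 17% cellulose, 15% extracted soybean meal) and pH 6.8 buffer, compound at 50 or 20 μg/mL; N2-gassed, shaken at 39 °C ~6 h, triplicate. Stopped with metaphosphoric acid, then GLC peak heights of acetic/propionic/butyric acids; response expressed relative to monensin at 10 μg/mL versus untreated controls.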

Bos taurus [2] = organism: Bos taurus; experiment: In vitro rumen propionic acid test procedure, 50 ug/mL; type: functional; in short: as §1
Staphylococcus aureus = experiment: Antibacterial activity against Staphylococcus aureus 01A005; type: functional
In short: (§2)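 Agar dilution MIC on BHI agar: overnight BHI broth cultures (37 °C) diluted 100-fold, ~10000–20000 cells spotted by multiple inoculator; twelve 2-fold dilutions starting at 200 μg/mL; plates read after 18 h at 37 °C, single colonies disregarded. Compounds tested as macrocyclic carboxylate salts.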

[3] = Antibacterial activity Streptococcus zooepidemicus 02H001; type: functional, Streptococcus equi subsp. zooepidemicus; settings: Streptococcus equi; in short: as §2
[4] = Antibacterial activity against Streptococcus equi 02I001; type: functional; in short: as §2

Cc1cc(C(C)(C)CC(C)(C)C)cc2c1OCCOCCOCCOCc1cc(C(C)(C)C)cc(c1C(=O)O)COCCOCCOCCO2
MIC (Clostridium perfringens): 12.5 µg/mL (≈ 17.8 µM) | Stimulation (Bos taurus [1]): 0.11% | Stimulation (Bos taurus [2]): 0.41% | MIC (Staphylococcus aureus): 12.5 µg/mL (≈ 17.8 µM) | MIC [3]: 6.25 µg/mL (≈ 8.89 µM) | MIC [4]: 3.12 µg/mL (≈ 4.44 µM)

CC(C)(C)c1cc2c(C(=O)O)c(c1)COC(COc1ccccc1)COc1ccccc1OCCOCCOCCOC2 (configuration not stated)
MIC (Clostridium perfringens): 25 µg/mL (≈ 42 µM) | Stimulation (Bos taurus [1]): 0% | MIC (Staphylococcus aureus): 25 µg/mL (≈ 42 µM) | MIC [3]: 50 µg/mL (≈ 84.1 µM) | MIC [4]: 25 µg/mL (≈ 42 µM)

Cc1cc(C(C)(C)CC(C)(C)C)cc2c1OCCOCCOCc1cccc(c1C(=O)O)COCCOCCO2
Stimulation (Bos taurus [1]): 0.33% | Stimulation (Bos taurus [2]): 0.87% | MIC (Staphylococcus aureus): 25 µg/mL (≈ 44.7 µM) | MIC [3]: 50 µg/mL (≈ 89.5 µM) | MIC [4]: 12.5 µg/mL (≈ 22.4 µM)

CC(C)(C)CC(C)(C)c1cc(Cc2ccccc2)c2c(c1)OCCOCCOCc1cc(C(C)(C)C)cc(c1C(=O)O)COCCOCCO2
MIC (Clostridium perfringens): 1.56 µg/mL (≈ 2.26 µM) | Stimulation (Bos taurus [1]): 0.44% | Stimulation (Bos taurus [2]): 0.76% | MIC (Staphylococcus aureus): 3.12 µg/mL (≈ 4.52 µM) | MIC [3]: 3.12 µg/mL (≈ 4.52 µM) | MIC [4]: 3.12 µg/mL (≈ 4.52 µM)

CC(C)(C)CC(C)(C)c1ccc2c(c1)OCCOCCOCCOCc1cc(C(C)(C)C)cc(c1C(=O)O)COCCOCCOCCO2
MIC (Clostridium perfringens): 25 µg/mL (≈ 36.3 µM) | Stimulation (Bos taurus [1]): 0.4% | Stimulation (Bos taurus [2]): 0.52% | MIC (Staphylococcus aureus): 50 µg/mL (≈ 72.6 µM) | MIC [3]: 25 µg/mL (≈ 36.3 µM) | MIC [4]: 12.5 µg/mL (≈ 18.1 µM)

COc1cc2c(C(=O)O)c(c1)COCCOCCOc1c(C)cc(C(C)(C)CC(C)(C)C)cc1OCCOCCOC2
Stimulation (Bos taurus [1]): 0.04% | Stimulation (Bos taurus [2]): 0.42% | MIC (Staphylococcus aureus): 50 µg/mL (≈ 84.9 µM) | MIC [3]: 25 µg/mL (≈ 42.5 µM) | MIC [4]: 25 µg/mL (≈ 42.5 µM)

CC(C)(C)CC(C)(C)c1cc(CCc2ccccc2)c2c(c1)OCCOCCOCc1cc(C(C)(C)C)cc(c1C(=O)O)COCCOCCO2
MIC (Clostridium perfringens): 1.56 µg/mL (≈ 2.21 µM) | Stimulation (Bos taurus [1]): 0.32% | Stimulation (Bos taurus [2]): 1.09% | MIC (Staphylococcus aureus): 6.25 µg/mL (≈ 8.87 µM) | MIC [3]: 1.56 µg/mL (≈ 2.21 µM) | MIC [4]: 1.56 µg/mL (≈ 2.21 µM)

Cc1cc(C(C)(C)CC(C)(C)C)cc2c1OCCOCCOCc1cc(C(C)(C)C)cc(c1C(=O)O)COCCOCCO2
MIC (Clostridium perfringens): 3.12 µg/mL (≈ 5.07 µM) | Stimulation (Bos taurus [1]): 0.5% | Stimulation (Bos taurus [2]): 1.02% | MIC (Staphylococcus aureus): 6.25 µg/mL (≈ 10.2 µM) | MIC [3]: 6.25 µg/mL (≈ 10.2 µM) | MIC [4]: 3.12 µg/mL (≈ 5.07 µM)

CC(C)(C)CC(C)(C)c1ccc2c(c1)OCCOCCOCc1cccc(c1C(=O)O)COCCOCCO2
MIC (Clostridium perfringens): 25 µg/mL (≈ 45.9 µM) | Stimulation (Bos taurus [1]): 0.4% | Stimulation (Bos taurus [2]): 1.02% | MIC (Staphylococcus aureus): 25 µg/mL (≈ 45.9 µM) | MIC [3]: 25 µg/mL (≈ 45.9 µM) | MIC [4]: 25 µg/mL (≈ 45.9 µM)

O=C(O)c1c2cccc1COCCOCCOCCOCCOCCOC2
MIC (Clostridium perfringens): > 200 µg/mL | Stimulation (Bos taurus [1]): 0% | Stimulation (Bos taurus [2]): 0% | MIC (Staphylococcus aureus): > 200 µg/mL | MIC [3]: > 200 µg/mL | MIC [4]: > 200 µg/mL

CC(C)c1cc(C(C)(C)CC(C)(C)C)cc2c1OCCOCCOCc1cc(C(C)(C)C)cc(c1C(=O)O)COCCOCCO2
MIC (Clostridium perfringens): < 0.39 µg/mL | Stimulation (Bos taurus [1]): 0.43% | Stimulation (Bos taurus [2]): 0.7% | MIC (Staphylococcus aureus): 0.78 µg/mL (≈ 1.21 µM) | MIC [3]: 0.78 µg/mL (≈ 1.21 µM) | MIC [4]: 0.78 µg/mL (≈ 1.21 µM)

CC(C)(C)CC(C)(C)c1ccc2c(c1)OCCOCCOCc1cc(C(C)(C)C)cc(c1C(=O)O)COCCOCCO2
MIC (Clostridium perfringens): 6.25 µg/mL (≈ 10.4 µM) | Stimulation (Bos taurus [1]): 0.64% | Stimulation (Bos taurus [2]): 0.97% | MIC (Staphylococcus aureus): 12.5 µg/mL (≈ 20.8 µM) | MIC [3]: 6.25 µg/mL (≈ 10.4 µM) | MIC [4]: 6.25 µg/mL (≈ 10.4 µM)

CC(C)(C)c1ccc(OCC2COc3ccccc3OCCOCCOCCOCc3cc(C(C)(C)C)cc(c3C(=O)O)CO2)cc1 (configuration not stated)
MIC (Clostridium perfringens): 1.56 µg/mL (≈ 2.4 µM) | Stimulation (Bos taurus [1]): 0.6% | Stimulation (Bos taurus [2]): 1.06% | MIC (Staphylococcus aureus): 1.56 µg/mL (≈ 2.4 µM) | MIC [3]: 3.12 µg/mL (≈ 4.79 µM) | MIC [4]: 1.56 µg/mL (≈ 2.4 µM)

O=C(O)c1c2cccc1COCCOCCOc1ccccc1OCCOCCOC2
MIC (Clostridium perfringens): > 200 µg/mL | Stimulation (Bos taurus [2]): 0.2% | MIC (Staphylococcus aureus): > 200 µg/mL | MIC [3]: > 200 µg/mL | MIC [4]: > 200 µg/mL

COCc1cc(C(C)(C)CC(C)(C)C)cc2c1OCCOCCOCc1cc(C(C)(C)C)cc(c1C(=O)O)COCCOCCO2
MIC (Clostridium perfringens): 25 µg/mL (≈ 38.8 µM) | Stimulation (Bos taurus [1]): 0.2% | Stimulation (Bos taurus [2]): 0.64% | MIC (Staphylococcus aureus): 12.5 µg/mL (≈ 19.4 µM) | MIC [3]: 25 µg/mL (≈ 38.8 µM) | MIC [4]: 12.5 µg/mL (≈ 19.4 µM)

Cc1cc(C(C)(C)CC(C)(C)C)cc2c1OCCOCCOCc1cc(Br)cc(c1C(=O)O)COCCOCCO2
Stimulation (Bos taurus [1]): 0.06% | Stimulation (Bos taurus [2]): 0.53% | MIC (Staphylococcus aureus): 12.5 µg/mL (≈ 19.6 µM) | MIC [3]: 12.5 µg/mL (≈ 19.6 µM) | MIC [4]: 6.25 µg/mL (≈ 9.8 µM)

CCCCCCCCCCCc1ccc2c(c1)OCCOCCOCc1cccc(c1C(=O)O)COCCOCCO2
MIC (Clostridium perfringens): 3.12 µg/mL (≈ 5.32 µM) | Stimulation (Bos taurus [1]): 0.46% | Stimulation (Bos taurus [2]): 0.82% | MIC (Staphylococcus aureus): 1.56 µg/mL (≈ 2.66 µM) | MIC [3]: 1.56 µg/mL (≈ 2.66 µM) | MIC [4]: 1.56 µg/mL (≈ 2.66 µM)
